Measurements as given in article PMC6233868 (Journal of nuclear medicine : official publication, Society …, 2016).
Entries after “also recorded” stand apart in the source; their conditions may differ. Like-named read-outs stand apart in the source and are kept apart here.

How the values were obtained:
hNIS [1] = biological target: T1, hNIS (Homo sapiens, UniProt Q92911); type: cell-based
T1 sequence (Q92911 1-643): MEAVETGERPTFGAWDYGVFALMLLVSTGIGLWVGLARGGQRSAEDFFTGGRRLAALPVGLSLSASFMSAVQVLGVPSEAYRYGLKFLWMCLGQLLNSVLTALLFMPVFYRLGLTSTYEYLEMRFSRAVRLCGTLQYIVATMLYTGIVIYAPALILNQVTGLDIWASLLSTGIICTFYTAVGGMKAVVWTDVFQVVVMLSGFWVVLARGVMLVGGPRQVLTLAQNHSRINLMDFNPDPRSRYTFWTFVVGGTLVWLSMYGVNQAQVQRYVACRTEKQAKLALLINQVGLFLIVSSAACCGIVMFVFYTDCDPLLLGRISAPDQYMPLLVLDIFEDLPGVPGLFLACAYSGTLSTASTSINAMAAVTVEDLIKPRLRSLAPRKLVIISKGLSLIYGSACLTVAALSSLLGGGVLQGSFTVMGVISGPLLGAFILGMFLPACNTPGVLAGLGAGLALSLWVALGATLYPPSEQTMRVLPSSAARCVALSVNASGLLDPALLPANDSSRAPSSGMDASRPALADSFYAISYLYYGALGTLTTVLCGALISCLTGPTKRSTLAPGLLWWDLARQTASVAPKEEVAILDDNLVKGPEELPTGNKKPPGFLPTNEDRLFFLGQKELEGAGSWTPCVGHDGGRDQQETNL

HCT116 cells = assay: [18F]SO3F- uptake in hNIS-negative parental HCT116 cells; type: cell-based, human; details: presence or absence of NaClO4
[2] = stability of formulated tracer; type: physicochemical
[3] = PET/CT imaging biodistribution in Balb/c mice; type: in vivo, mouse
Outline: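 Female Balb/c mice (4-8 weeks) received NaClO4 (250 mg/kg i.p. in 0.9% NaCl) or an equal volume of saline 1 h before scanning. Dynamic PET ran for 2 h from <1 min after radiotracer injection, followed by CT. Data were corrected and binned into 5 min then 30 min frames. Manual ROIs were drawn at a 10% max-count threshold and reported as %ID (whole body minus tail) and %ID/g.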

[4] = ex vivo biodistribution in Balb/c mice; design: species or system mouse; details: 2.25 h post-injection
Outline: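 Female Balb/c mice (4-8 weeks) were pretreated 1 h before the radiotracer with NaClO4 (250 mg/kg i.p. in 0.9% NaCl) or with a saline sham. After the 2 h PET scan, mice were culled by cervical dislocation at 2.25 h post-injection. Thyroid was dissected under a microscope. Tissues were weighed and gamma-counted, giving %ID/g; n = 3, SD.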

[5] = human serum stability by TLC
hNIS [6] = biological target: T1, hNIS; type: cell-based; remark: listed apart in the source
NIS = details: read-out: IC50 for inhibition of [124I]I- uptake; cited from earlier work
hNIS [7] = biological target: T1, hNIS; type: cell-based; details: read-out: IC50, inhibition of [18F]SO3F- uptake; HCT116-C19 cells
mouse thyroid = details: in vivo; cited from earlier work
[8] = normal mice, PET time-activity curves
[9] = read-out: IC50, inhibition of [99mTc]TcO4- uptake via hNIS
[10] = read-out: IC50, inhibition of anion uptake via hNIS

## O=S(=O)(O)F [[^18F]SO3F^-] [[^18F]Fluorosulfate]
hNIS [1]
  uptake of radiotracer in HCT116-C19 cells: Specific, blockable hNIS-mediated uptake; also recorded: Significant uptake
  uptake of radiotracer in HCT116-C19 cells with NaClO4: blocked
HCT116 cells
  uptake of radiotracer in parental HCT116 cells: No uptake; also recorded: absent
[2]; formulated tracer, room temperature, 4 h, IC and TLC
  RCP after standing: > 95%
[2]; pH 3.0, 4 h
  RCP under acidic conditions: similarly constant
[3]; 30 min
  bone %ID/g relative to that in thyroid: < 1%
[3]; PET, normal mice
  time of maximum thyroid uptake: 30 min
[3]; normal mice, 30 min
  salivary gland uptake (PET): 32 ± 9 %ID/g
  thyroid uptake (PET): 563 ± 140 %ID/g
[3]; normal mice, 60 min
  bone uptake (PET): 3 ± 1 %ID/g
[3]; normal mice, 90 min
  stomach uptake (PET): 68 ± 21 %ID/g
[3]; [8]
  time at which stomach uptake reaches a plateau: around 90 min
  time at which thyroid and salivary gland uptake reaches a plateau: 30 to 45 min
[4]
  bladder radioactivity (ex vivo): 15 ± 14 %ID/g
  bone uptake (ex vivo): 17 ± 3 %ID/g
[4]; mice administered NaClO4
  bone uptake (ex vivo) with perchlorate: not blocked
  salivary gland uptake (ex vivo) with NaClO4: 2.6 ± 1.7 %ID/g
  stomach uptake (ex vivo) with NaClO4: 3.0 ± 1.7 %ID/g
  thyroid uptake (ex vivo) with NaClO4: 4.3 ± 4.6 %ID/g
[4]; without NaClO4
  salivary gland uptake (ex vivo): 18 ± 4 %ID/g
  stomach uptake (ex vivo): 59 ± 10 %ID/g
  thyroid uptake (ex vivo): 144 ± 71 %ID/g
[5]; 4 h, TLC of supernatant after ethanol protein precipitation
  RCP after incubation with human serum: > 95%
[5]; human serum, ethanol precipitation
  radioactivity associated with the protein pellet: no significant radioactivity

## F[B-](F)(F)F [BF4^-, tetrafluoroborate]
hNIS [6]; [9]
  IC50: 290 to 4500 nM

## [O]=[Tc](=[O])(=[O])[OH] [TcO4^-, pertechnetate]
hNIS [6]; [9]
  IC50: 70 nM

## [O-][Cl+3]([O-])([O-])O [ClO4^-, perchlorate]
NIS
  IC50: 100 nM

## I [I^-, iodide]
hNIS [6]; [9]
  IC50: 2700 to 4700 nM
hNIS [6]; [10]
  IC50: > 2700 nM

## O=S(=O)(O)F [SO3F^-, fluorosulfate]
hNIS [6]; [9]
  IC50: 550 to 560 nM
hNIS [6]; [10]
  IC50: 560 nM
hNIS [7]
  IC50: 1600 nM
Mouse thyroid
  inhibition of radioiodide uptake in mouse thyroid: inhibit radioiodide uptake
